# Test results published in ChEMBL document CHEMBL5724801, “EUbOPEN Chemogenomics Library - Multiplex” (2024).
# “And” between values parts separate entries of the source, which are not always exact repeats. Equal values may be shown once.
# What was measured:
# HEK-293T = assay: Multiplex assay against HEK293T; type: toxicity, cell-based; conditions: human
# Procedure, shortened: (§1)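 Cells stained live at seeding with Hoechst33342, BioTracker Green Microtubule Cytoskeleton Dye, MitoTracker Red and Annexin V Alexa Fluor 680 were imaged on a CQ1 microscope at 37°C and 5% CO2 after compound addition. Their classification by CellPathfinder machine-learning gating ran from Hoechst high-intensity objects versus normal cells, to healthy, pyknosed or fragmented nuclei among normal cells, to mitotic or apoptotic among pyknosed cells. Tubulin, mitochondrial-mass and membrane-permeability phenotypes are per cents of healthy-nucleus cells.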
# U2OS = assay: Multiplex assay against U2OS; type: toxicity, cell-based; conditions: human; procedure, shortened: as §1
# [1] = 24 h, 10 µM, compound concentration 10 uM
# [2] = 48 h, 1 µM, compound concentration 1 uM
# [3] = 48 h, 10 µM, compound concentration 10 uM
# [4] = 12 h, 1 µM, compound concentration 1 uM
# [5] = 12 h, 10 µM, compound concentration 10 uM
# [6] = 24 h, 1 µM, compound concentration 1 uM
structure (smiles),measurement,setting,value
O=C1[C@H](Cc2ccc(O)cc2)N2C(=O)CCN(C(=O)NCc3ccccc3)[C@H]2CN1Cc1cccc2ccccc12,Population Apoptotic (%),HEK-293T; [1],68% and 74%
same,Population Fragmented Nuclei (%),HEK-293T; [1],7% and 9%
same,Population Healthy Nuclei (%),HEK-293T; [1],75% and 77%
same,Population Hoechst High Intensity Objects (%),HEK-293T; [1],11% and 14%
same,Population Membrane Permeable-Phenotype (%),HEK-293T; [1],0%
same,Population Mitochondria Different-Phenotype (%),HEK-293T; [1],94% and 95%
same,Population Mitotic Cells (%),HEK-293T; [1],31% and 25%
same,Population Normal (%),HEK-293T; [1],88% and 85%
same,Population Pyknosed Nuclei (%),HEK-293T; [1],16% and 12%
same,Population Tubulin-Different-Phenotype (%),HEK-293T; [1],65% and 70%
same,Total Cell Count,HEK-293T; [1],278 and 249
same,Population Apoptotic (%),HEK-293T; [2],30% and 50%
same,Population Fragmented Nuclei (%),HEK-293T; [2],14% and 11%
same,Population Healthy Nuclei (%),HEK-293T; [2],78% and 81%
same,Population Hoechst High Intensity Objects (%),HEK-293T; [2],4% and 3%
same,Population Membrane Permeable-Phenotype (%),HEK-293T; [2],0%
same,Population Mitochondria Different-Phenotype (%),HEK-293T; [2],34% and 29%
same,Population Mitotic Cells (%),HEK-293T; [2],69% and 50%
same,Population Normal (%),HEK-293T; [2],95% and 96%
same,Population Pyknosed Nuclei (%),HEK-293T; [2],6% and 7%
same,Population Tubulin-Different-Phenotype (%),HEK-293T; [2],26% and 19%
same,Total Cell Count,HEK-293T; [2],730 and 472
same,Population Apoptotic (%),HEK-293T; [3],71% and 57%
same,Population Fragmented Nuclei (%),HEK-293T; [3],8% and 11%
same,Population Healthy Nuclei (%),HEK-293T; [3],79% and 73%
same,Population Hoechst High Intensity Objects (%),HEK-293T; [3],10% and 20%
same,Population Membrane Permeable-Phenotype (%),HEK-293T; [3],0%
same,Population Mitochondria Different-Phenotype (%),HEK-293T; [3],94% and 88%
same,Population Mitotic Cells (%),HEK-293T; [3],28% and 42%
same,Population Normal (%),HEK-293T; [3],89% and 79%
same,Population Pyknosed Nuclei (%),HEK-293T; [3],11% and 14%
same,Population Tubulin-Different-Phenotype (%),HEK-293T; [3],63% and 72%
same,Total Cell Count,HEK-293T; [3],297 and 232
same,Population Apoptotic (%),U2OS; [4],91% and 84%
same,Population Fragmented Nuclei (%),U2OS; [4],13% and 21%
same,Population Healthy Nuclei (%),U2OS; [4],74% and 66%
same,Population Hoechst High Intensity Objects (%),U2OS; [4],4% and 0%
same,Population Membrane Permeable-Phenotype (%),U2OS; [4],4% and 5%
same,Population Mitochondria Different-Phenotype (%),U2OS; [4],1% and 8%
same,Population Mitotic Cells (%),U2OS; [4],8% and 15%
same,Population Normal (%),U2OS; [4],96% and 99%
same,Population Pyknosed Nuclei (%),U2OS; [4],12% and 11%
same,Population Tubulin-Different-Phenotype (%),U2OS; [4],1% and 4%
same,Total Cell Count,U2OS; [4],200 and 113
same,Population Apoptotic (%),U2OS; [5],60% and 72%
same,Population Fragmented Nuclei (%),U2OS; [5],32% and 19%
same,Population Healthy Nuclei (%),U2OS; [5],50% and 67%
same,Population Hoechst High Intensity Objects (%),U2OS; [5],3% and 6%
same,Population Membrane Permeable-Phenotype (%),U2OS; [5],55% and 38%
same,Population Mitochondria Different-Phenotype (%),U2OS; [5],35% and 47%
same,Population Mitotic Cells (%),U2OS; [5],40% and 27%
same,Population Normal (%),U2OS; [5],96% and 93%
same,Population Pyknosed Nuclei (%),U2OS; [5],17% and 13%
same,Population Tubulin-Different-Phenotype (%),U2OS; [5],55% and 43%
same,Total Cell Count,U2OS; [5],207 and 88
same,Population Apoptotic (%),U2OS; [6],80% and 88%
same,Population Fragmented Nuclei (%),U2OS; [6],13% and 14%
same,Population Healthy Nuclei (%),U2OS; [6],73% and 71%
same,Population Hoechst High Intensity Objects (%),U2OS; [6],2% and 1%
same,Population Membrane Permeable-Phenotype (%),U2OS; [6],4% and 7%
same,Population Mitochondria Different-Phenotype (%),U2OS; [6],1% and 5%
same,Population Mitotic Cells (%),U2OS; [6],19% and 11%
same,Population Normal (%),U2OS; [6],97% and 98%
same,Population Pyknosed Nuclei (%),U2OS; [6],13% and 14%
same,Population Tubulin-Different-Phenotype (%),U2OS; [6],2% and 4%
same,Total Cell Count,U2OS; [6],242 and 127
same,Population Apoptotic (%),U2OS; [1],65% and 85%
same,Population Fragmented Nuclei (%),U2OS; [1],34% and 29%
same,Population Healthy Nuclei (%),U2OS; [1],42% and 54%
same,Population Hoechst High Intensity Objects (%),U2OS; [1],3% and 5%
same,Population Membrane Permeable-Phenotype (%),U2OS; [1],25% and 36%
same,Population Mitochondria Different-Phenotype (%),U2OS; [1],23% and 38%
same,Population Mitotic Cells (%),U2OS; [1],34% and 14%
same,Population Normal (%),U2OS; [1],96% and 94%
same,Population Pyknosed Nuclei (%),U2OS; [1],22% and 16%
same,Population Tubulin-Different-Phenotype (%),U2OS; [1],25% and 42%
same,Total Cell Count,U2OS; [1],214 and 91
same,Population Apoptotic (%),U2OS; [2],81% and 95%
same,Population Fragmented Nuclei (%),U2OS; [2],15% and 16%
same,Population Healthy Nuclei (%),U2OS; [2],73% and 67%
same,Population Hoechst High Intensity Objects (%),U2OS; [2],3% and 5%
same,Population Membrane Permeable-Phenotype (%),U2OS; [2],2% and 3%
same,Population Mitochondria Different-Phenotype (%),U2OS; [2],2% and 0%
same,Population Normal (%),U2OS; [2],96% and 94%
same,Population Pyknosed Nuclei (%),U2OS; [2],11% and 15%
same,Population Tubulin-Different-Phenotype (%),U2OS; [2],3% and 5%
same,Total Cell Count,U2OS; [2],326 and 168
same,Population Apoptotic (%),U2OS; [3],82% and 81%
same,Population Fragmented Nuclei (%),U2OS; [3],37% and 33%
same,Population Healthy Nuclei (%),U2OS; [3],43% and 46%
same,Population Hoechst High Intensity Objects (%),U2OS; [3],5% and 4%
same,Population Membrane Permeable-Phenotype (%),U2OS; [3],28% and 22%
same,Population Mitochondria Different-Phenotype (%),U2OS; [3],16% and 20%
same,Population Mitotic Cells (%),U2OS; [3],17% and 18%
same,Population Normal (%),U2OS; [3],94% and 95%
same,Population Pyknosed Nuclei (%),U2OS; [3],19% and 20%
same,Population Tubulin-Different-Phenotype (%),U2OS; [3],19% and 18%
same,Total Cell Count,U2OS; [3],252 and 111
